The values below come from ChEMBL document CHEMBL3091283, “Selective cannabinoid receptor type 2 (CB2) agonists: optimization of a series of purines leading to the identification of a clinical candidate for the treatment of osteoarthritic pain” (J Med Chem, 2013).

Series [1] is described as follows: AUC in Sprague-Dawley rat at 3 mg/kg, po. Format: ADME, organism-based. More on the design: dose 3 mg/kg, route oral. As to conditions: plasma.
Series [2] in a line: AUC in Beagle dog at 1 mg/kg, iv and 3 mg/kg, po. The class given is ADME, organism-based, Canis lupus familiaris. As to conditions: plasma. In short, it runs like this: (§1)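 Male beagle dogs given 1 mg/kg iv and 3 mg/kg po. Plasma PK parameters derived: clearance, volume of distribution, oral half-life, AUC, Cmax and oral bioavailability.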
Series [3] in a line: Volume of distribution in Beagle dog at 1 mg/kg, iv and 3 mg/kg, po. Format: ADME, organism-based, Canis lupus familiaris. As to conditions: in vivo. In short, it runs like this: as §1
Series [4] is described as follows: Aqueous solubility in simulated GI fluid at pH 6.8. The class given is physicochemical.
Series [5] in a line: Cmax in Beagle dog at 1 mg/kg, iv and 3 mg/kg, po. The class given is ADME, organism-based, Canis lupus familiaris. As to conditions: in vivo. In short, it runs like this: as §1
Series [6] is described as follows: Volume of distribution in Sprague-Dawley rat at 1 mg/kg, iv. The class given is ADME, organism-based. On the set-up: dose 1 mg/kg, route intravenous. As to conditions: in vivo. The procedure, abridged:
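Male Sprague–Dawley rats were given 1 mg/kg iv. Clearance and volume of distribution were derived from plasma pharmacokinetics.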

A short description of series [7]: AUC in Sprague-Dawley rat at 1 mg/kg, iv and 1 mg/kg, po. The class given is ADME, organism-based. As to conditions: plasma. The procedure, abridged:
(§2)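 Male Sprague-Dawley rats dosed 1 mg/kg iv and 1 mg/kg po. Clearance, volume of distribution, oral half-life, AUC, Cmax and bioavailability calculated from plasma levels.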

Series [8] relates to MDR1. The series is described as follows: MDR1-mediated transport in MDCK cells assessed as permeability from basolateral to apical side at 5 uM. Format: ADME, cell-based, Canis lupus familiaris. As to conditions: dog, read-out: permeability. The procedure, abridged:
(§3)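 Transport measured across MDCK-MDR1 monolayers at 5 μM, with and without inhibitor. A→B and B→A fluxes recorded in cm/s × 10−6; efflux ratio taken as B→A over A→B.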

Series [9] is described as follows: Oral bioavailability in Beagle dog at 3 mg/kg. The class given is ADME, organism-based, Canis lupus familiaris. As to conditions: in vivo. The procedure, abridged:
as §1

Series [10] in a line: Oral bioavailability in Sprague-Dawley rat at 1 mg/kg. Format: ADME, organism-based. As to conditions: in vivo. The procedure, abridged: as §2
Series [11] can be described thus: Cmax in Sprague-Dawley rat at 1 mg/kg, iv and 1 mg/kg, po. Format: ADME, organism-based. As to conditions: in vivo. The procedure, abridged:
as §2

Series [12] has as its system MDR1. Kind of series: MDR1-mediated transport in MDCK cells assessed as permeability from apical to basolateral side at 5 uM. The class given is ADME, cell-based, Canis lupus familiaris. As to conditions: dog, read-out: permeability. In short, it runs like this:
as §3

Series [13] is described as follows: Lipophilicity, log P of the compound. Format: physicochemical. As to conditions: octanol/water.
The nature of series [14]: Ratio of drug level in brain to plasma in rat. As to conditions: read-out: BPR. Format: ADME.

In [1], `COCCn1c(-c2ccccc2Cl)nc2c(N3CCN(CCF)CC3)nc(C)nc21.Cl` registered an AUC of less than 50 ng·h/mL.

With `Cc1nc(N2CCN(C)CC2)c2nc(-c3ccccc3Cl)n(CCS(C)(=O)=O)c2n1.Cl`, the AUC in series [2] was found to be 286 ng·h/mL; in series [7], 312 ng·h/mL. The Vd in series [3] was 9.2 L/kg; in series [6], 1.9 L/kg. For the same molecule, in series [4], the solubility is more than 100 µM. Moreover, the maximum concentration (Cmax) in series [5] was 62 ng/mL; in series [11], 76 ng/mL. In the series with MDR1 [8], the Papp B→A at 5 µM came to 43 ×10⁻⁶ cm/s. For the same molecule, the bioavailability stood at 60% in [9] and 43% in series [10]. The Papp A→B at 5 µM in the series with MDR1 [12] was 42 ×10⁻⁶ cm/s.

In series [13], `Cc1nc(N2CCN(C)CC2)c2nc(-c3ccccc3Cl)n([C@@H]3CCOC3)c2n1` had a logP of 3.2.

In series [13], `CCN1CCN(c2nc(C)nc3c2nc(-c2ccccc2Cl)n3CC2CCOCC2)CC1.Cl` came in with a log partition coefficient (logP) of 3.4. Besides, the Vd in series [6] was determined as 5 L/kg. The molecule also gave a bioavailability in series [10] of 27%.

Take `Cc1nc(N2CCN(C)CC2)c2nc(-c3ccccc3Cl)n(C3CCOCC3)c2n1.Cl`: the AUC turned out to be 1940 ng·h/mL in [2] and 265 ng·h/mL in [7]. This molecule gave a logP in series [13] of 3.1. In addition, the results for the Vd in series [3] and in series [6] were 5.5 L/kg and 6 L/kg, respectively. In series [4], this molecule yielded a solubility of more than 100 µM. Moreover, the Cmax came out at 352 ng/mL in series [5] and 60 ng/mL in series [11]. Moreover, the Kp in series [14] was found to be 0.9. In addition, the Papp B→A at 5 µM in the series on MDR1 [8] is 3.1 ×10⁻⁶ cm/s. Besides, the bioavailability was 76% in [9] and 67% in series [10]. Besides, the Papp A→B at 5 µM in the series with MDR1 [12] was found to be 3.1 ×10⁻⁶ cm/s.

Molecule `CCN1CCN(c2nc(C)nc3c2nc(-c2ccccc2Cl)n3C)CC1.Cl` displayed a solubility in [4] of more than 100 µM.

With `CCN1CCN(c2nc(C)nc3[nH]c(-c4ccccc4Cl)nc23)CC1`, the lipophilicity (logP) in series [13] was found to be 3.7.

Regarding `CCN1CCN(c2nc(C)nc3c2nc(-c2ccccc2Cl)n3CCOC)CC1.Cl`, the AUC in series [1] is less than 50 ng·h/mL.
